# From ChEMBL document CHEMBL4373711, “Development of 3,5-Dinitrophenyl-Containing 1,2,4-Triazoles and Their Trifluoromethyl Analogues as Highly Efficient Antitubercular Agents Inhibiting Decaprenylphosphoryl-β-d-ribofuranose 2'-Oxidase” (J Med Chem, 2019)
# Active and inactive are the calls of the source. No cut-off for these calls is given here.
# Tests used:
# [1] = tested on: Mycobacterium tuberculosis; assay: Antimycobacterial activity against Mycobacterium tuberculosis H37Rv CNCTC My 331/88 after 14 days; type: functional; settings: H37Rv CNCTC My 331/88, 336 h
# In short: (§1)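 M. tuberculosis strains (H37Rv and clinical MDR/XDR isolates) tested by microdilution in Šula's semisynthetic medium. Compounds were dissolved in DMSO and tested at 32 to 0.03 µM in twofold steps. Inoculum was a 1.0 McFarland suspension diluted 10-3. Plates were incubated at 37 °C and read at 14 and 21 days.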
# [2] = tested on: Mycobacterium tuberculosis; assay: Antimycobacterial activity against Mycobacterium tuberculosis H37Rv CNCTC My 331/88 after 21 days; type: functional; settings: H37Rv CNCTC My 331/88, 504 h; in short: as §1
# Mycobacterium avium [3] = assay: Antimycobacterial activity against Mycobacterium avium CNCTC My 330/88 after 14 days; type: functional; settings: CNCTC My 330/88, 336 h
# In short: (§2)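 M. avium was tested by microdilution in Šula's semisynthetic medium, with compounds dissolved in DMSO and serially diluted from 1000 down to 1. Inoculum was a 1.0 McFarland suspension diluted 10-5. Plates were incubated at 37 °C and read at 14 and 21 days. […] Isoniazid and rifampicin served as standards.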
# Mycobacterium avium [4] = assay: Antimycobacterial activity against Mycobacterium avium CNCTC My 330/88 after 21 days; type: functional; settings: CNCTC My 330/88, 504 h; in short: as §2
# Mycobacterium kansasii [5] = assay: Antimycobacterial activity against Mycobacterium kansasii CNCTC My 235/80 after 7 days; type: functional; settings: CNCTC My 235/80, 168 h
# In short: (§3)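 Microdilution in Šula's semisynthetic medium; compounds in DMSO at 32–0.03 µM. Inoculum from 1.0 McFarland suspension diluted 10-4. […] Isoniazid and rifampicin as reference drugs.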
# Mycobacterium kansasii [6] = assay: Antimycobacterial activity against Mycobacterium kansasii CNCTC My 235/80 after 14 days; type: functional; settings: CNCTC My 235/80, 336 h; in short: as §3
# Mycobacterium kansasii [7] = assay: Antimycobacterial activity against Mycobacterium kansasii CNCTC My 235/80 after 21 days; type: functional; settings: CNCTC My 235/80, 504 h; in short: as §3
# Mycobacterium kansasii [8] = assay: Antimycobacterial activity against Mycobacterium kansasii 6509/96 after 7 days; type: functional; settings: 6509/96, 168 h; in short: as §3
# Mycobacterium kansasii [9] = assay: Antimycobacterial activity against Mycobacterium kansasii 6509/96 after 14 days; type: functional; settings: 6509/96, 336 h; in short: as §3
# Mycobacterium kansasii [10] = assay: Antimycobacterial activity against Mycobacterium kansasii 6509/96 after 21 days; type: functional; settings: 6509/96, 504 h; in short: as §3
# [11] = tested on: Mycobacterium tuberculosis; assay: Antimycobacterial activity against XDR Mycobacterium tuberculosis Praha 131 after 14 days; type: functional; settings: Praha 131, 336 h; in short: as §1
# [12] = tested on: Mycobacterium tuberculosis; assay: Antimycobacterial activity against XDR Mycobacterium tuberculosis Praha 131 after 21 days; type: functional; settings: Praha 131, 504 h; in short: as §1
# Staphylococcus aureus [13] = assay: Antibacterial activity against Staphylococcus aureus subsp. aureus ATCC 29213 CCM 4223 at highest concentration measured after 24 to 48 hrs by alamar blue dye based broth microdilution assay; type: functional, organism-based
# Staphylococcus aureus [14] = assay: Antibacterial activity against methicillin-resistant Staphylococcus aureus subsp. aureus ATCC 43300 CCM 4750 at highest concentration measured after 24 to 48 hrs by alamar blue dye based broth microdilution assay; type: functional, organism-based
# [15] = tested on: Staphylococcus epidermidis; assay: Antibacterial activity against Staphylococcus epidermidis at highest concentration measured after 24 to 48 hrs by alamar blue dye based broth microdilution assay; type: functional, organism-based
# Enterococcus faecalis = assay: Antibacterial activity against Enterococcus faecalis ATCC 29212 CCM 4224 at highest concentration measured after 24 to 48 hrs by alamar blue dye based broth microdilution assay; type: functional, organism-based
# Escherichia coli = assay: Antibacterial activity against Escherichia coli ATCC 25922 CCM 3954 at highest concentration measured after 24 to 48 hrs by alamar blue dye based broth microdilution assay; type: functional, organism-based
# Klebsiella pneumoniae = assay: Antibacterial activity against Klebsiella pneumoniae at highest concentration measured after 24 to 48 hrs by alamar blue dye based broth microdilution assay; type: functional, organism-based
# Serratia marcescens = assay: Antibacterial activity against Serratia marcescens at highest concentration measured after 24 to 48 hrs by alamar blue dye based broth microdilution assay; type: functional, organism-based
# Pseudomonas aeruginosa = assay: Antibacterial activity against Pseudomonas aeruginosa ATCC 27853 CCM 3955 at highest concentration measured after 24 to 48 hrs by alamar blue dye based broth microdilution assay; type: functional, organism-based
# Candida albicans = assay: Antifungal activity against Candida albicans ATCC 24433 CCM 8320 at highest concentration measured after 24 to 48 hrs by alamar blue dye based broth microdilution assay; type: functional, organism-based
# Pichia kudriavzevii = assay: Antifungal activity against Candida krusei ATCC 6258 CCM8271 at highest concentration measured after 24 to 48 hrs by alamar blue dye based broth microdilution assay; type: functional, organism-based
# Candida parapsilosis = assay: Antifungal activity against Candida parapsilosis ATCC 22019 CCM 8260 at highest concentration measured after 24 to 48 hrs by alamar blue dye based broth microdilution assay; type: functional, organism-based
# Candida tropicalis = assay: Antifungal activity against Candida tropicalis ATCC 750 CCM 8264 at highest concentration measured after 24 to 48 hrs by alamar blue dye based broth microdilution assay; type: functional, organism-based
# Aspergillus fumigatus = assay: Antifungal activity against Aspergillus fumigatus ATCC 204305 at highest concentration measured after 24 to 48 hrs by alamar blue dye based broth microdilution assay; type: functional, organism-based
# Aspergillus flavus = assay: Antifungal activity against Aspergillus flavus CCM 8363 at highest concentration measured after 24 to 48 hrs by alamar blue dye based broth microdilution assay; type: functional, organism-based
# Lichtheimia corymbifera = assay: Antifungal activity against Lichtheimia corymbifera CCM 8077 at highest concentration measured after 24 to 48 hrs by alamar blue dye based broth microdilution assay; type: functional, organism-based
# [16] = tested on: Trichophyton interdigitale; assay: Antifungal activity against Trichophyton interdigitale ATCC 9533 CCM 8377 at highest concentration measured after 72 to 120 hrs by alamar blue dye based broth microdilution assay; type: functional
# HepG2 = assay: Cytotoxicity against human HepG2 cells assessed as reduction in cell viability after 48 hrs by CellTiter 96 aqueous one solution assay; type: cell-based; settings: HepG2, 48 h
# [17] = Cytotoxicity against human HepG2 cells assessed as cell viability at 30 uM after 48 hrs by CellTiter 96 aqueous one solution assay relative to control; type: cell-based; settings: read-out: Activity
# In short: (§4)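 HepG2 (DMEM, 10% FBS, 1 mM pyruvate) or A431 (DMEM, 10% FBS) seeded 10,000 cells/well, 24 h at 37 °C, 5% CO2, then 30 µM compound for 48 h. MTS reagent 60 min, absorbance 490 nm, background subtracted; 0.1% DMSO vehicle = 100%, 10% SDS = 0% viability.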
# A-431 = assay: Cytotoxicity against human A431 cells assessed as reduction in cell viability after 48 hrs by CellTiter 96 aqueous one solution assay; type: cell-based; settings: A-431, 48 h
# [18] = Cytotoxicity against human A431 cells assessed as cell viability at 30 uM after 48 hrs by CellTiter 96 aqueous one solution assay relative to control; type: cell-based, A-431; settings: read-out: Activity; in short: as §4
Compound,MIC99 [1] [µM],MIC99 [2] [µM],MIC99 (Mycobacterium avium [3]) [µM],MIC99 (Mycobacterium avium [4]) [µM],MIC99 (Mycobacterium kansasii [5]) [µM],MIC99 (Mycobacterium kansasii [6]) [µM],MIC99 (Mycobacterium kansasii [7]) [µM],MIC99 (Mycobacterium kansasii [8]) [µM],MIC99 (Mycobacterium kansasii [9]) [µM],MIC99 (Mycobacterium kansasii [10]) [µM],MIC99 [11] [µM],MIC99 [12] [µM],Activity (Staphylococcus aureus [13]),Activity (Staphylococcus aureus [14]),Activity [15],Activity (Enterococcus faecalis),Activity (Escherichia coli),Activity (Klebsiella pneumoniae),Activity (Serratia marcescens),Activity (Pseudomonas aeruginosa),further results
Cn1c(SCc2ccccc2)nnc1-c1cc([N+](=O)[O-])cc([N+](=O)[O-])c1,0.03,0.03,16,16,0.25,0.25,0.25,0.06,0.125,0.25,0.03,0.03,inactive,inactive,inactive,inactive,inactive,inactive,inactive,inactive,"Activity (Candida albicans): inactive; Activity (Pichia kudriavzevii): inactive; Activity (Candida parapsilosis): inactive; Activity (Candida tropicalis): inactive; Activity (Aspergillus fumigatus): inactive; Activity (Aspergillus flavus): inactive; Activity (Lichtheimia corymbifera): inactive; Activity [16]: inactive; IC50 (HepG2): > 30 µM; viability at 48 h, 30 µM [17]: 161%; IC50 (A-431): > 30 µM; viability at 48 h, 30 µM [18]: 108%"
O=[N+]([O-])c1cc(CSc2nnc(-c3ccccc3)n2Cc2ccccc2)cc([N+](=O)[O-])c1,4,4,> 1000,> 1000,2,4,8,2,8,8,2,4,inactive,inactive,inactive,inactive,inactive,inactive,inactive,inactive,"Activity (Candida albicans): inactive; Activity (Pichia kudriavzevii): inactive; Activity (Candida parapsilosis): inactive; Activity (Candida tropicalis): inactive; Activity (Aspergillus fumigatus): inactive; Activity (Aspergillus flavus): inactive; Activity (Lichtheimia corymbifera): inactive; Activity [16]: inactive; IC50 (HepG2): > 30 µM; viability at 48 h, 30 µM [17]: 107%; IC50 (A-431): > 30 µM; viability at 48 h, 30 µM [18]: 69%"
